Results taken from paper PMC11522000 (Nature Microbiology, 2024).
Values after ≈ are worked out from the molar mass of the structure shown. Values joined by “and” are separate entries in the source; they are usually repeats but may differ in a detail not shown here. Equal values may be shown once. “Also recorded” adds a separate entry of the source.

Legend:
[1] = Liver microsomes metabolic stability; format: in vitro ADME; conditions: rat
Procedure, shortened: (§1)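 Test compound was incubated with liver microsomes or hepatocytes of each species, and parent depletion was quantified by LC-MS/MS. From this, in vitro half-life and intrinsic clearance were derived, along with predicted metabolic clearance and hepatic extraction ratio.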

[2] = Systemic exposure in the mouse efficacy studies; format: in vivo
[3] = target: CYP3A4 (Homo sapiens, UniProt P08684); assay: CYP450 reversible inhibition; format: in vitro ADME
Chain of CYP3A4 (P08684 whole entry): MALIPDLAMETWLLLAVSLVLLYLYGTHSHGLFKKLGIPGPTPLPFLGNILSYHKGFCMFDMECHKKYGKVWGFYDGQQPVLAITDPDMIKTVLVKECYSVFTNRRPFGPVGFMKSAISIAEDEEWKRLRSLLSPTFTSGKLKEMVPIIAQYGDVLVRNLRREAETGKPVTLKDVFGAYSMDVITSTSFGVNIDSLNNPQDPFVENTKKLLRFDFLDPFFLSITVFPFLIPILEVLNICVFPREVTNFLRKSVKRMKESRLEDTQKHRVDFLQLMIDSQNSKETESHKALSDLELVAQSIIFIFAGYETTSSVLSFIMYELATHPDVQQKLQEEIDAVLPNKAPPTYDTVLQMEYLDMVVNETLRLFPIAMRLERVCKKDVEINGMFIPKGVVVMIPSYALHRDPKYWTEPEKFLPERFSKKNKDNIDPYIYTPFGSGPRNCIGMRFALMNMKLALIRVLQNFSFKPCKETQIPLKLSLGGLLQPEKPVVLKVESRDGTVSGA

[4] = test system: CpPI(4)K::Y705A:Y907A; assay: PI; format: biochemical, C. parvum
Procedure, shortened: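 Enzyme was pre-incubated with compound for 5 min at room temperature. The reaction was started with substrate mix at twice final strength (PI, ATP, Tris-HCl pH 7.5, DTT, 0.05% Triton X-100, MnCl2) and run 50 min at room temperature. ADP was measured by ADP-Glo luminescence. IC50s came from in-plate duplicate 10-point 3-fold dilutions, with DMSO and reference-inhibitor controls. The C. parvum enzymes (wild type and mutants) were full-length proteins expressed from baculovirus in Sf21 cells.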

[5] = Plasma protein binding; format: in vitro ADME; conditions: dog
[6] = Plasma stability; format: in vitro ADME; conditions: human
Procedure, shortened: (§2)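 Test compound was added to plasma and incubated at 37 °C in a shaking water bath, with samples taken at sequential timepoints. Samples were quenched with ice-cold acetonitrile and analysed by LC-MS/MS, and half-life was calculated from the depletion rate.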

[7] = Plasma protein binding; format: in vitro ADME; conditions: human
[8] = Hepatocytes metabolic stability; format: in vitro ADME; conditions: dog
Procedure, shortened: as §1

[9] = target: CYP2C9 (Homo sapiens, UniProt P11712); assay: CYP450 reversible inhibition; format: in vitro ADME
Chain of CYP2C9 (P11712 whole entry): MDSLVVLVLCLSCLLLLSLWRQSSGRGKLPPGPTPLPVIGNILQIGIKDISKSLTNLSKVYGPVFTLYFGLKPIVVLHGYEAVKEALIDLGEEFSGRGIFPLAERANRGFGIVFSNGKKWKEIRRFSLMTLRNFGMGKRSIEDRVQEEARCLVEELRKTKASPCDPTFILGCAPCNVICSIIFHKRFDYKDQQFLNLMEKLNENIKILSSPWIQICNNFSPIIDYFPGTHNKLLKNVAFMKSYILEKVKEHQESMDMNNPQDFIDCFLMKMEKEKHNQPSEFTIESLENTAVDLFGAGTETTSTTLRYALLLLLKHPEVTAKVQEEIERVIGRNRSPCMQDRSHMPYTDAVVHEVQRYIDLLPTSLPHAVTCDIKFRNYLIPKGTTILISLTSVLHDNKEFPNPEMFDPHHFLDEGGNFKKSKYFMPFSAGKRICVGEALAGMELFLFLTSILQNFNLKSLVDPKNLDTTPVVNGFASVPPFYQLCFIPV

[10] = target: CYP2D6 (Homo sapiens, UniProt P10635); assay: CYP450 reversible inhibition; format: in vitro ADME
Chain of CYP2D6 (P10635 whole entry): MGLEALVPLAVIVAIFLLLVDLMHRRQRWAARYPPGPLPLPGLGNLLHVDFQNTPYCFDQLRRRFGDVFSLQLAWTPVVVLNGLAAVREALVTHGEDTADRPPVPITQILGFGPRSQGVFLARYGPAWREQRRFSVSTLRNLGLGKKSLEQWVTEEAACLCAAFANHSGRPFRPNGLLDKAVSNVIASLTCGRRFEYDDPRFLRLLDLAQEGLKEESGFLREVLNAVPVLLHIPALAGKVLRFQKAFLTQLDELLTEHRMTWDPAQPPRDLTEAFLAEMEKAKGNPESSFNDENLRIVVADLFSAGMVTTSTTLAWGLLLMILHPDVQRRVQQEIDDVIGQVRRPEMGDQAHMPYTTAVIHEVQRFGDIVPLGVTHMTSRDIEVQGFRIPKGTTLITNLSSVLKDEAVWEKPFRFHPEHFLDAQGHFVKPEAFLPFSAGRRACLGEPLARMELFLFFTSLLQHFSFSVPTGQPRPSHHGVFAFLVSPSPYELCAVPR

[11] = test system: Salmonella typhimurium strains TA98 and TA100; assay: Mini-Ames
Procedure, shortened: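 Histidine-auxotrophic S. typhimurium TA98 and TA100 were exposed to test compound with and without rat liver S9.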

[12] = Liver microsomes metabolic stability; format: in vitro ADME; conditions: mouse
Procedure, shortened: as §1

[13] = High-throughput equilibrium solubility; format: physicochemical; conditions: thermodynamic from solid
Procedure, shortened: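 Equilibrium solubility was measured by a miniaturized shake-flask method with HPLC quantification.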

[14] = target: hNav1.5 (Homo sapiens, UniProt Q14524); assay: Patch clamp Nav1.5 Quattro; format: cell-based
Chain of hNav1.5 (Q14524 whole entry): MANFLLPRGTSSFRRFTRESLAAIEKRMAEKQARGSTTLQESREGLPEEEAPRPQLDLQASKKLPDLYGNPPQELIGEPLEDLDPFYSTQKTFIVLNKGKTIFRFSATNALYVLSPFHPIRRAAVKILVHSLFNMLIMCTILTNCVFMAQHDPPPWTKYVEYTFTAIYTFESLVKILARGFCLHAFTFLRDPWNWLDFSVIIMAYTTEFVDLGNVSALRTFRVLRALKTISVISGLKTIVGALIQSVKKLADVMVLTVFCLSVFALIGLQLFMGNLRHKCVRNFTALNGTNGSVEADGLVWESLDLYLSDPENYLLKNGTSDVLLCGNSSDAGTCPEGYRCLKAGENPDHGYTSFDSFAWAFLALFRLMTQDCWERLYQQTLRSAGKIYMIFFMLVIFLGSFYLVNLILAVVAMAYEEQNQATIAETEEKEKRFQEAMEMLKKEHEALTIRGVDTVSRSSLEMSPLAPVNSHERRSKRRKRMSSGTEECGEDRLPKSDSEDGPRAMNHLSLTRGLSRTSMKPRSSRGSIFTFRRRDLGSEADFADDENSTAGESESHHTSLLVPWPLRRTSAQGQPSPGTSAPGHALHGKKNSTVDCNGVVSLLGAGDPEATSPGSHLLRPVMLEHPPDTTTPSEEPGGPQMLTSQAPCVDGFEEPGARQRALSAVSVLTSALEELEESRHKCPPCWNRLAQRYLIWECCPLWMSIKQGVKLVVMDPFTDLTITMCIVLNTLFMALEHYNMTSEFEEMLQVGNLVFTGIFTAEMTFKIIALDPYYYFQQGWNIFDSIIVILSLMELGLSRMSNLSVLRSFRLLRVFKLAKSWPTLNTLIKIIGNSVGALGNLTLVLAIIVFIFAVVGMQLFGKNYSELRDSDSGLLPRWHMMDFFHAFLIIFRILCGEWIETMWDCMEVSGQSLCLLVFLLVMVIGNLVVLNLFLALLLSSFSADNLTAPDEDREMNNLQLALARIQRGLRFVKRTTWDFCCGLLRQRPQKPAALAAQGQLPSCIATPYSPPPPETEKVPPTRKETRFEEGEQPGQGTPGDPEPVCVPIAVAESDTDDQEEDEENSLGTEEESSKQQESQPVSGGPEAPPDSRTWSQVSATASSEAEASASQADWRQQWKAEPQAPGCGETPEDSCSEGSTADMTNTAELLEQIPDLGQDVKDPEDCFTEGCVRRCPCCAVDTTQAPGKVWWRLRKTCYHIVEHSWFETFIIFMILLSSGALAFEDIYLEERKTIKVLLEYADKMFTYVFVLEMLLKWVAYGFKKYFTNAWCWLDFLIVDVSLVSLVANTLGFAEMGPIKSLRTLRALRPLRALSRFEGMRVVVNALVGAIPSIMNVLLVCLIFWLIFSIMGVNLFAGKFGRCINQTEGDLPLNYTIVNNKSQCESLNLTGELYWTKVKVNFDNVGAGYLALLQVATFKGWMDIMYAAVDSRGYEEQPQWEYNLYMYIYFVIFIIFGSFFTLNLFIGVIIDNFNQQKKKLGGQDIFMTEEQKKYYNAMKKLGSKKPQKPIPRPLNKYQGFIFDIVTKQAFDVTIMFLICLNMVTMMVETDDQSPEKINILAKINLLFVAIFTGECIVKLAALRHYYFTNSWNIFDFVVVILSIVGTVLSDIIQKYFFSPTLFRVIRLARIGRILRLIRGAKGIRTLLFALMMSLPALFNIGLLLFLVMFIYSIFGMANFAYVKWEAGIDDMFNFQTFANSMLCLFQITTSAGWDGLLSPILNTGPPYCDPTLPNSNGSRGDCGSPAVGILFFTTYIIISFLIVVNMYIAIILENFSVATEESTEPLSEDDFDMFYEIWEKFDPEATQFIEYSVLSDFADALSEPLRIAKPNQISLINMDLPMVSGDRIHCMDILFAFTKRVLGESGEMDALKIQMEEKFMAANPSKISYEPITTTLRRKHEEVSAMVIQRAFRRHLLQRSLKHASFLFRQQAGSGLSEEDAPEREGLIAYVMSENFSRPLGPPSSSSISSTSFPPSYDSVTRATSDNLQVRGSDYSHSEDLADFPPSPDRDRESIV
Procedure, shortened: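 Each channel was stably expressed in HEK293 cells and tested by patch clamp with a 7-point concentration-response.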

[15] = target: hERG (Homo sapiens, UniProt Q12809); assay: hERG binding assay
Chain of hERG (Q12809 whole entry): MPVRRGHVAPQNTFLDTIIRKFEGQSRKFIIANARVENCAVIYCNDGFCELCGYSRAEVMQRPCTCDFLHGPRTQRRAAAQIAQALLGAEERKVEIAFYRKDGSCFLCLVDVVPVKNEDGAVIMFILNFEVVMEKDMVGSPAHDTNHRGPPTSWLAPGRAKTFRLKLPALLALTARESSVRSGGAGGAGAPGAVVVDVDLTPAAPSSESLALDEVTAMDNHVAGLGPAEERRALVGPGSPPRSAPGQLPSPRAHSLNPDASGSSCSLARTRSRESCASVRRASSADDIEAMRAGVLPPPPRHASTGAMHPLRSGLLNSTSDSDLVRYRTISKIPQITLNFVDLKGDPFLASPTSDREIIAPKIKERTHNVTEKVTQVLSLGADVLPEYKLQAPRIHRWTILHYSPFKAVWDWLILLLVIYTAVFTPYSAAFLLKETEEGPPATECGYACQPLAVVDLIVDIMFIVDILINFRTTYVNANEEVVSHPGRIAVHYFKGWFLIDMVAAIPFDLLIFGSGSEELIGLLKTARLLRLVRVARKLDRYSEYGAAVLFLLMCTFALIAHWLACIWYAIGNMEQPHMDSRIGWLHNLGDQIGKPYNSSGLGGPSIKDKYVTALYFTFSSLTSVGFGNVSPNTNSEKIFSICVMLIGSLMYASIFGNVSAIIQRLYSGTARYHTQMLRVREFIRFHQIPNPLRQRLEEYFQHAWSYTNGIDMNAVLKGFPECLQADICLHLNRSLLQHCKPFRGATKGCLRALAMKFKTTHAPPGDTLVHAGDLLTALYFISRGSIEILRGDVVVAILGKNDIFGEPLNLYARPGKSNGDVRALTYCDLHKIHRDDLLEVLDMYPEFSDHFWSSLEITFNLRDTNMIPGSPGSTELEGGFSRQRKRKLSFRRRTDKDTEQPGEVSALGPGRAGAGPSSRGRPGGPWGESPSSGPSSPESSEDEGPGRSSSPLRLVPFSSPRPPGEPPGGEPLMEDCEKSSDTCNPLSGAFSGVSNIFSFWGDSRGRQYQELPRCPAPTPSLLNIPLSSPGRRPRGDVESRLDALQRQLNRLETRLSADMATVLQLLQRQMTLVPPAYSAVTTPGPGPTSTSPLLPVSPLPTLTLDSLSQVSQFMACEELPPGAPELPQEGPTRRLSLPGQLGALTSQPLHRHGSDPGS
Procedure, shortened: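 Binding was measured in hERG-expressing HEK293 cells. Concentration-response curves were typically 6-point, spanning 0.37 to 30.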

[16] = Hepatocytes metabolic stability; format: in vitro ADME; conditions: mouse; for half-life / hepatocyte CLint: hepatocytes
Procedure, shortened: as §1

[17] = Liver microsomes metabolic stability; format: in vitro ADME; conditions: dog
Procedure, shortened: as §1

[18] = test system: P-glycoprotein (MDR1); assay: MDCK MDR1 permeability and efflux; format: in vitro ADME; conditions: dog
[19] = test system: rat reticulocytes; assay: In vivo rat peripheral blood micronucleus assay
Procedure, shortened: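 Peripheral blood was taken on days 3 and 15, in randomized order, from animals in the 2-week rat toxicology study. Micronucleated reticulocytes were counted by flow cytometry.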

[20] = target: hERG potassium channel (Homo sapiens, UniProt Q12809); assay: hERG Q-Patch; format: cell-based
Procedure, shortened: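 hERG potassium current was recorded at near-physiological temperature in stably transfected mammalian cells expressing hERG. The test compound was applied as a 4-point dose response spanning 1–30.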

[21] = Plasma stability; format: in vitro ADME; conditions: mouse
Procedure, shortened: as §2

[22] = Stability in intestinal S9 fraction; format: in vitro ADME; conditions: mouse
Procedure, shortened: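 Test compound added to intestinal S9 fraction of each species to start the reaction. Incubated in a shaking water bath at 37 °C, with samples taken at sequential timepoints. Samples quenched with ice-cold acetonitrile and analysed by LC-MS/MS. Half-life calculated from the rate of parent compound depletion.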

[23] = target: HsPI(4)K (Homo sapiens, UniProt Q9UBF8); assay: PI; format: biochemical; conditions: for IC50: HsPI(4)K IC50, 3 μM ATP
Chain of HsPI(4)K (Q9UBF8 523-816 limits assumed): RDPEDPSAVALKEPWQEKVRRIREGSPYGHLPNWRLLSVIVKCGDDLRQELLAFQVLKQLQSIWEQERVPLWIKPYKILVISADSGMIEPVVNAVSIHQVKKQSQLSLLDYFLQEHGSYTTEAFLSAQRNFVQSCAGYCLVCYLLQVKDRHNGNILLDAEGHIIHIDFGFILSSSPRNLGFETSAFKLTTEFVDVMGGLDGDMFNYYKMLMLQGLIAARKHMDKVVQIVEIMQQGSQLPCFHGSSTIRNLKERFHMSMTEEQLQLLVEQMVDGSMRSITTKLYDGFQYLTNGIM

[24] = MDCK Low Efflux permeability; format: in vitro ADME; conditions: dog
[25] = test system: C. parvum; assay: Live imaging of C. parvum in HCT-8 cells; format: cell-based, Cryptosporidium parvum; conditions: compound at 3 h post infection
[26] = test system: C. parvum; assay: DNA synthesis; format: cell-based, Cryptosporidium parvum; conditions: compound at 3 h post infection, EdU at 9 h
Procedure, shortened: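 HCT-8 cells were seeded at 5,000–25,000 per well on fibronectin-coated glass-bottom plates to reach 90–100% confluence, then infected with triggered oocysts. After 3 h at 37 °C, test compound or controls were added (DMSO neutral, cladosporin active) and incubation continued to about 9 h post infection. EdU was detected, vacuoles stained with VVL and nuclei with Hoechst, and wells imaged with a 40x objective.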

[27] = In vivo pharmacokinetics, all tested preclinical species; conditions: male, mouse, rat, dog, plasma, po
Procedure, shortened: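 Animals were male C57BL/6 mice (8–10 weeks), Wistar rats (8–10 weeks) and beagle dogs (12–14 weeks). Each received oral and i.v. doses, with plasma sampling for PK parameters.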

[28] = test system: human PXR; assay: PXR reporter gene assay; format: in vitro ADME
Procedure, shortened: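 CYP3A4 transactivation was measured in the human hepatoma line DPX-2, which overexpresses human PXR and carries a CYP3A4 promoter-luciferase reporter.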

[29] = Neonatal calf pharmacokinetics; format: in vivo; conditions: bovine, plasma, po, 10 mg/kg
Procedure, shortened: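 Calves were dosed orally at 10 mg/kg birth weight every 12 h, at least 2 h after feeding. On day 1, blood was drawn before dosing and at several timepoints up to 12 h.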

## CN(C(=O)c1ccn2ncc(-c3ccc(C(N)=O)cc3)c2c1)c1ccc(C#N)cn1 [KDU731, 3–(4-carbamoylphenyl)-N-(5-cyanopyridin-2-yl)-N-methylpyrazolo [1,5-a]pyridine-5-carboxamide, reference compound]
[1]
  Microsomal ER: 47%
  microsomal CLint: 29 µL/min/mg
[2]; mouse efficacy study, 10 mg kg^−1 oral
  AUC (time 0 to last timepoint): 2,982 nM h
[3]
  IC50: > 50 µM
[4]
  loss of potency against CpPI(4)K::Y705A:Y907A mutant compared with wild-type: 35–200 ×
[5]
  % Plasma protein binding: 70.8%
[6]
  half-life: > 2 h
[7]
  % Plasma protein binding: 79.1%
[8]
  Hepatocytes ER: 10%
[9]
  IC50: > 4.8 µM
[10]
  IC50: > 50 µM
[11]
  Mini-AMES: Negative
[12]
  Microsomal ER: 48%
  microsomal CLint: 50 µL/min/mg
[13]; FaSSIF
  solubility: 48 µM (≈ 19 µg/mL)
[13]; pH 6.8, aqueous buffer
  solubility: 19 µM (≈ 7.53 µg/mL)
[14]
  IC50: > 50 µM
[15]
  IC50: > 30 µM
[16]
  Hepatocytes ER: 18%
  half-life: > 2.92 h
  hepatocyte CLint: < 4 µL/min/1e6 cells
[17]
  Microsomal ER: 67%
  microsomal CLint: 36 µL/min/mg
[18]; MDCK-MDR1
  Papp A→B: 1.95 ×10⁻⁶ cm/s
  Papp B→A: 15.5 ×10⁻⁶ cm/s
  efflux ratio: 7.93
[19]
  In vivo rat reticulocytes MN induction: induce micronuclei; also recorded: Positive
[20]
  IC50: 23 µM
[21]
  half-life: 1.42 h
[22]
  half-life: > 4 h
[23]
  IC50: 1.93 ± 1.08 µM
[24]
  Papp A→B: 12.1 ×10⁻⁶ cm/s

## CNC(=O)c1ccc(-c2cnn3ccc(C(=O)N(C)c4ccc(Cl)c(C(=O)OC)c4)cc23)cc1 [EDI048, methyl 2-chloro-5-(N-methyl-3-(4-(methylcarbamoyl)phenyl)pyrazolo[1,5-a]pyridine-5-carboxamido)benzoate]
[1]
  Microsomal ER: 96%
[1]; liver microsomes
  microsomal CLint: > 700 µL/min/mg
[2]; mouse, oral 1 and 3 mg kg^−1
  systemic exposure: no detectable EDI048 systemic exposure
[3]
  IC50: 10.5 µM
[4]
  loss of potency against CpPI(4)K::Y705A:Y907A mutant compared with wild-type: 35–200 ×
[5]; plasma
  fraction unbound: 0.061
[6]
  Plasma T1/2: > 2 h
[6]; Plasma T1/2, human plasma
  half-life: > 4 h
[7]; plasma
  fraction unbound: 0.045
[8]
  Hepatocytes ER: 83%
[8]; hepatocytes
  hepatocyte CLint: 28.5 µL/min/1e6 cells
[9]
  IC50: 2.51 µM
[10]
  IC50: > 25 µM
[25]
  live imaging of infected HCT-8 cells: parasites were arrested at the meront stage, preventing egress
[26]
  DNA synthesis (EdU incorporation): does not affect DNA synthesis
[11]
  Mini-AMES: Negative
[27]
  bioavailability: 0.4 to 5.6%
[12]
  Microsomal ER: 93%
[12]; liver microsomes
  microsomal CLint: > 700 µL/min/mg
[13]; FaSSIF, Solubility FaSSIF
  solubility: 198 µM (≈ 94.4 µg/mL)
[13]; pH 6.8, aqueous buffer, Solubility pH 6.8, pH 6.8
  solubility: 54 µM (≈ 25.8 µg/mL)
[14]
  IC50: > 50 µM
[15]
  IC50: > 30 µM
[16]
  Hepatocytes ER: 93%
  half-life: 0.0467 h
  hepatocyte CLint: > 250 µL/min/1e6 cells
[17]
  Microsomal ER: 94%
[17]; liver microsomes
  microsomal CLint: 271 µL/min/mg
[18]; MDCK-MDR1
  Papp A→B: 7.92 ×10⁻⁶ cm/s
  efflux ratio: 1.62
[18]; MDCK-MDR1, Permeability B–A, MDCK MDR1, basolateral to apical
  Papp B→A: 12.9 ×10⁻⁶ cm/s
[19]
  In vivo rat reticulocytes MN induction: Negative
[20]
  IC50: 8.3 µM
[21]; Plasma T1/2, mouse plasma
  half-life: 0.255 h
[21]; Plasma T1/2, rodent plasma
  half-life: 0.2 to 0.25 h
[22]
  half-life: 0.75 h
[28]
  induction of human pregnane X receptor: did not induce human pregnane X receptor
[23]
  selectivity for Cryptosporidium PI(4)K over HsPI(4)K: > 300 fold and 300 fold
  IC50: 1.03 ± 0.47 µM
[29]; infected calves with diarrhea
  Tmax: 12 h
[29]; uninfected healthy calves
  Tmax: 2 h
[24]
  Papp A→B: 9.71 ×10⁻⁶ cm/s
